Measured values from article PMC3565064 (Analytical biochemistry, 2012).
Like-named read-outs stand apart in the source and are kept apart here.

Experiments:
[1] = Self-aggregation of the peptide incubated alone; assay type: physicochemical
Method in brief: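 The tagged peptide (20 μM) without Aβ was incubated at 37 °C. DPV was run in 100 mM phosphate/50 mM KClO₄, pH 7.4. For AFM, aliquots of the incubated solution were cast on mica pretreated with 10 mM NiCl₂ for 15 min, rinsed with water and dried under nitrogen. They were imaged in tapping mode over 5 μm × 5 μm fields at the stated incubation times.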

Aβ(1–42) aggregates = Aβ(1–42) aggregates (Homo sapiens, UniProt P05067); assay type: binding; settings: for ka, pseudo-first-order rate constant: DPV current decay fit, 100 mM phosphate buffer/50 mM KClO4 pH 7.4, 37 °C, average of three replicates; for t1/2, half-life: from pseudo-first-order ka
Aβ(1–42) aggregates, sequence (P05067 672-713 limits assumed): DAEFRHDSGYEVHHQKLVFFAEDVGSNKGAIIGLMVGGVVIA
Method in brief: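 HFIP-pretreated, lyophilised Aβ(1–42) and the ferrocene-tagged peptide (20 μM) were dissolved in 100 mM phosphate/50 mM KClO₄, pH 7.4, at several peptide:Aβ ratios and held at 37 °C. DPV was recorded over 0–24 h (pulse amplitude 50 mV, width 50 ms, period 200 ms, sample width 17 ms). Points were averages of three replicates, and current–time curves were fitted to a pseudo-first-order rate law.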

[2] = cited from earlier work

Substance | self-aggregation, AFM of the peptide alone ([1]; 20 μM Fc-KLVFFK6 incubated alone, AFM (Figure 4 row D)) | self-aggregation, DPV current of the peptide alone ([1]; 20 μM Fc-KLVFFK6 without Aβ(1–42), 100 mM phosphate buffer/50 mM KClO4 pH 7.4, 37 °C, 24 h, steady DPV current) | ka, pseudo-first-order rate constant (Aβ(1–42) aggregates; [Fc-KLVFFK6]:[Aβ(1–42)] 1:0.25, 20 μM Fc-KLVFFK6) | t1/2, half-life (Aβ(1–42) aggregates; [Fc-KLVFFK6]:[Aβ(1–42)] 1:0.25) [h] | ka, pseudo-first-order rate constant (Aβ(1–42) aggregates; [Fc-KLVFFK6]:[Aβ(1–42)] 1:0.5, 20 μM Fc-KLVFFK6) | t1/2, half-life (Aβ(1–42) aggregates; [Fc-KLVFFK6]:[Aβ(1–42)] 1:0.5) [h] | ka, pseudo-first-order rate constant (Aβ(1–42) aggregates; [Fc-KLVFFK6]:[Aβ(1–42)] 1:1, 20 μM Fc-KLVFFK6) | t1/2, half-life (Aβ(1–42) aggregates; [Fc-KLVFFK6]:[Aβ(1–42)] 1:1) [h] | ka, pseudo-first-order rate constant (Aβ(1–42) aggregates; [Fc-KLVFFK6]:[Aβ(1–42)] 1:2, 20 μM Fc-KLVFFK6) | t1/2, half-life (Aβ(1–42) aggregates; [Fc-KLVFFK6]:[Aβ(1–42)] 1:2) [h] | ka, pseudo-first-order rate constant (Aβ(1–42) aggregates; [Fc-KLVFFK6]:[Aβ(1–42)] 1:4, 20 μM Fc-KLVFFK6) | incubation time at which the DPV current reaches a plateau (Aβ(1–42) aggregates; all stoichiometric ratios, 20 μM Fc-KLVFFK6, 37 °C) | half-life of the conjugate formed between Fc-KLVFFK6 and the Aβ(1–42) aggregates (Aβ(1–42) aggregates; over all stoichiometric ratios of Table 1) [h] | self-aggregation [2]
Fc-KLVFFK6 | does not self-aggregate when incubated alone | does not undergo self-aggregation | (1.49 ± 0.15) × 10^−4 s^−1 | 1.2919 | (1.43 ± 0.08) × 10 ^−4 s^−1 | 1.3462 | (1.26 ± 0.07) × 10 ^−4 s^−1 | 1.5278 | (1.71 ± 0.05) × 10^−4 s^−1 | 1.1257 | (1.89 ± 0.05) × 10^−4 s^−1 | about 6 h | 1.2632 ± 0.1961 | –
KLVFF | – | – | – | – | – | – | – | – | – | – | – | – | – | known to self-aggregate
